Experimental data published in ChEMBL document CHEMBL1148795 (J Med Chem, 2007).
Activity calls are given as the source filed them. No cut-off for these calls is given here.

Tests used:
[1] = test system: Human immunodeficiency virus 1; experiment: Antiviral activity against HIV1 with RT Y181C mutation; assay type: functional, organism-based
Outline: (§1)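 Cytoprotection assay in CEM-SS cells infected with HIV-1 strains engineered to carry the NNRTI-resistance RT mutation (K103N or Y181C). Activity is expressed as the EC50 for protection of the cells from virus-induced cytopathic effect.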

[2] = test system: Human immunodeficiency virus 1; experiment: Antiviral activity against HIV1 with RT K103N mutation; assay type: functional, organism-based; outline: as §1
[3] = Cytotoxicity against human CEM-SS cells by MTT assay; assay type: cell-based
[4] = test system: Human immunodeficiency virus 1; experiment: Antiviral activity against HIV1 RF in human CEM-SS cells by XTT assay; assay type: functional, organism-based; details: for EC50: Human immunodeficiency virus 1, RF
[5] = molecular target: Human immunodeficiency virus type 1 reverse transcriptase (Human immunodeficiency virus 1, UniProt Q72547); experiment: Inhibition of HIV1 reverse transcriptase
[6] = Metabolic stability in rat plasma; assay type: ADME, cell-free
Outline: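 Compounds were incubated in reconstituted rat plasma (two lots, checked with a control compound), with 1,1-diphenylethylene as internal standard. Aliquot supernatants were analysed by HPLC with UV detection. Half-lives came from regression fits of concentration versus time and were averaged over at least two replicates.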

[7] = test system: Human immunodeficiency virus 2; experiment: Antiviral activity against HIV2 ROD in human MT4 cells by MTT assay; details: for EC50: Human immunodeficiency virus 2, ROD
[8] = Cytotoxicity against human MT4 cells by MTT assay; assay type: cell-based
[9] = test system: Human immunodeficiency virus 1; experiment: Antiviral activity against HIV1 3B in human MT4 cells by MTT assay; details: for EC50: Human immunodeficiency virus 1, 3B

Structure (SMILES)	EC50 [1] [µM]	EC50 [2] [µM]	CC50 [3] [µM]	EC50 [4] [nM]	IC50 [5] [µM]	half-life [6] [min]	Activity [7]	CC50 [8] [µM]	Activity [9]	Activity [4]	EC50 [7] [µM]	EC50 [9] [nM]
COc1c(C)cc(/C(=C\CCc2nnc(C)o2)c2ccc3oncc3c2)cc1C(=O)SC	> 100	> 50	38	2600	7.7							
COc1c(C)cc(/C(=C/CCCc2nnc(C)o2)c2ccc(C#N)cc2)cc1C(=O)SC	> 100	> 50	4.8		0.45	41.5	inactive	7.6	inactive	inactive		
COc1c(C)cc(/C(=C/CCc2nnc(C)o2)c2cc(C)c3oc(=O)n(C)c3c2)cc1C(=O)SC			6.6		90			14	inactive	inactive	5.9	
COC(=O)c1cc(/C(=C\CCc2nnc(C)o2)c2cc(C)c3on(C)c(=O)c3c2)cc(C)c1OC	> 100	> 50	7.7	3000	7.4	220	inactive	41				2700
COc1c(C)cc(/C(=C\CCCc2nnc(C)o2)c2ccc(C#N)cc2)cc1C(=O)SC	> 100	2.3	8.9	600	3.2	45	inactive	36				360
COC(=O)c1cc(C(=CCCc2nnn(C)n2)c2cc(C)c(OC)c(C(=O)SC)c2)cc(C)c1OC			1.6		95		inactive	1.4	inactive	inactive		
COC(=O)c1cc(/C(=C\CCc2nnc(C)o2)c2cc(C)c3onc(OC)c3c2)cc(C)c1OC	> 100	0.8	2.8	360	0.39	331	inactive	6.4				420
COC(=O)CCC/C=C(\c1cc(C)c(OC)c(C(=O)OC)c1)c1cc(C)c2oc(=O)n(C)c2c1							inactive					
COc1c(C)cc(/C(=C/CCc2nnc(C)o2)c2cc(C)c3onc(OC)c3c2)cc1C(=O)SC			1.2		33		inactive	1.6	inactive	inactive		
COc1c(C)cc(/C(=C\CCCc2nnc(C)o2)c2cc(C)c3on(C)c(=O)c3c2)cc1C(=O)SC			6	970	> 100		inactive	9.9				760
COc1c(C)cc(/C(=C\CCc2nnc(C)o2)c2cc(C)c3onc(OC)c3c2)cc1C(=O)SC	> 100	> 50	2.1	520	0.9	1090	inactive	4.4				810
Cc1ccnc2c1NC(=O)c1cccnc1N2C1CC1 [NEVIRAPINE]				15			inactive	15				
COc1c(C)cc(/C(=C\CCCc2nnc(C)o2)c2cc(C)c3onc(OC)c3c2)cc1C(=O)SC	> 100	0.4	5.7	50	0.47	864	inactive	7				140
COc1c(C)cc(/C(=C\CCc2nnc(C)o2)c2cccc(C#N)c2)cc1C(=O)SC			2.7		9.3	221	inactive	8.4		inactive		1400
COc1c(C)cc(/C(=C/CCCc2nnc(C)o2)c2cc(C)c3oc(=O)n(C)c3c2)cc1C(=O)SC			5.5		36		inactive	7.7	inactive	inactive		
COc1c(C)cc(C(=CCCc2nnn(C)n2)c2cc(C)c(OC)c(C(=O)SC)c2)cc1C(=O)SC			33		67		inactive	7	inactive			
COC(=O)c1cc(/C(=C\CCc2nnc(C)o2)c2ccc(C#N)cc2)cc(C)c1OC			28	3000	24	45	inactive	16				2000
COc1c(C)cc(/C(=C/CCCc2nnc(C)o2)c2cccc(C#N)c2)cc1C(=O)SC			7.2		7.7		inactive	8.2	inactive	inactive		

Structure (SMILES)	EC50 [1] [µM]	EC50 [2] [µM]	CC50 [3] [µM]	EC50 [4] [nM]	IC50 [5] [µM]	half-life [6] [min]	Activity [7]	CC50 [8] [µM]	Activity [9]	Activity [4]	EC50 [7] [µM]	EC50 [9] [nM]
COc1c(C)cc(C(=CCCCc2nnc(C)o2)c2cc(C)c(OC)c(C(=O)SC)c2)cc1C(=O)SC	> 100	> 50	5.3	2200	6.7	76	inactive	4.4				1300
COc1c(C)cc(/C(=C/CCc2nnc(C)o2)c2cc(C)c3on(C)c(=O)c3c2)cc1C(=O)SC			17		> 100		inactive	37	inactive	inactive		
O=C1Nc2ccc(Cl)cc2C(C#CC2CC2)(C(F)(F)F)O1 (single isomer, unassigned) [EFAVIRENZ]							inactive	6				
COc1c(C)cc(/C(=C/CCCc2nnc(C)o2)c2cc(C)c3onc(OC)c3c2)cc1C(=O)SC	> 100	> 50	0.78		5.2		inactive	1.1	inactive	inactive		
COC(=O)CCCC=C(c1cc(Br)c(OC)c(C(=O)OC)c1)c1cc(Br)c(OC)c(C(=O)OC)c1			13			6.2	inactive	91				
COC(=O)c1cc(/C(=C\CCc2nnn(C)n2)c2cccc(C#N)c2)cc(C)c1OC			7.4	2400	7.7	42	inactive	34				1500
COC(=O)CCCC=C(c1cc(Cl)c(OC)c(C(=O)OC)c1)c1cc(Cl)c(OC)c(C(=O)OC)c1			32	10		5.8		160			25	
COc1c(C)cc(/C(=C/CCc2nnc(C)o2)c2ccc(C#N)cc2)cc1C(=O)SC			1.2		48		inactive	3.2	inactive	inactive		
COC(=O)CCC/C=C(\c1cc(C)c(OC)c(C(=O)OC)c1)c1cc(C)c2onc(OC)c2c1					0.91							
COC(=O)c1cc(C(=CCCc2nnc(C)o2)c2cc(C)c(OC)c(C(=O)SC)c2)cc(C)c1OC			13		32	78	inactive	3.9	inactive	inactive		
COC(=O)c1cc(C(=CCCc2nnc(C)o2)c2cc(C)c(OC)c(C(=O)OC)c2)cc(C)c1OC			40		71	3.3	inactive	37				
COc1c(C)cc(/C(=C\CCc2nnc(C)o2)c2ccc(C#N)cc2)cc1C(=O)SC	> 100	> 50	5.5	2100	6.3		inactive	45				3200
COc1c(C)cc(/C(=C/CCc2nnc(C)o2)c2cccc(C#N)c2)cc1C(=O)SC			1.3		55		inactive	3.8	inactive	inactive		
COC(=O)c1cc(/C(=C/CCc2nnc(C)o2)c2cc(C)c3oc(=O)n(C)c3c2)cc(C)c1OC	> 100	> 50	3.2	430	1		inactive	13				440
COc1c(C)cc(/C(=C/CCCc2nnc(C)o2)c2cc(C)c3on(C)c(=O)c3c2)cc1C(=O)SC			12		> 100		inactive	25	inactive	inactive		
COc1c(C)cc(/C(=C\CCc2nnc(C)o2)c2cc(C)c3on(C)c(=O)c3c2)cc1C(=O)SC	> 100	> 50	18	6400	9.2		inactive	19				3700
COC(=O)c1cc(C(=CCCc2nnn(C)n2)c2cc(C)c(OC)c(C(=O)OC)c2)cc(C)c1OC			9.6		53	24	inactive	5	inactive	inactive		
COc1c(C)cc(C(=CCCc2nnc(C)o2)c2cc(C)c(OC)c(C(=O)SC)c2)cc1C(=O)SC			8.1		> 100		inactive	5.9	inactive	inactive		
